# According to publication PMC9677924 (International Journal of Nanomedicine, 2022):
# Columns and labels:
# [1] = Biosafety examination; format: in vivo, nude mice; settings: after the Q3D×4 regimen
# Summary of the method: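 Organs and tumors came from the MCF-7/HER2 xenograft nude-mouse study (IV dosing every 3 days ×4). Tail morphology was examined on day 24. On day 28 after administration, tissues were fixed in 4% paraformaldehyde. Heart, liver, spleen, lungs and kidneys were H&E-stained and scored for inflammatory cell infiltration.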
# [2] = In vivo pharmacokinetic studies; parameters: species or system Sprague-Dawley rats
# [3] = In vivo biodistribution studies in MCF-7/HER2 tumor-bearing mice; parameters: species or system nude mice; settings: 8 h after administration; liver and kidneys
# [4] = test system: MCF-7/HER2 cells; assay: In vitro cytotoxicity, MTT assay; format: cell-based; settings: Homo sapiens, MCF7, 48 h, read-out: IC50 (ng/mL) Free Drug
# Summary of the method: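 MCF-7/HER2 cells grown in DMEM/F12 with 10% FBS and 1% penicillin/streptomycin/amphotericin B at 37 °C, 5% CO2. Seeded at 1×10^4 cells/well for 24 h, then exposed to test compounds (free or nanocarrier forms) at 1~500 ng/mL. Methods give a 48 h exposure; the figure legend gives 72 h. Then 0.5 mg/mL MTT for 3 h, formazan dissolved in DMSO, absorbance read at 550 nm.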
# [5] = test system: MCF-7/HER2 tumors; assay: In vivo tumor inhibition studies; parameters: species or system nude mice; settings: day 24, compared with the PBS group; IV Q3D×4
# Summary of the method: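 Female nude mice (7 weeks) injected s.c. in the right thigh with 1×10^6 MCF-7/HER2 cells, plus 20 μg estradiol valerate in sesame oil s.c. in the neck. At ~100 mm3, mice were randomized to 10 groups (n=4, saline control). They received IV tail-vein doses equivalent to 5 mg/kg taxane and/or 2.5 mg/kg PI3K inhibitor every 3 days ×4. Volume (L×W²/2) and body weight were recorded every 3 days. Tumors were excised and weighed on day 24.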
# [6] = cited from earlier work
# [7] = cited from earlier work; remark: listed apart in the source
# [8] = In vitro release of docetaxel and pictilisib; format: physicochemical; settings: after 12 h
# [9] = female, Sprague-Dawley, rat, plasma, iv, 5 mg/kg
# [10] = female, Sprague-Dawley, rat, plasma, iv, 2.5 mg/kg
"AUC(0-inf) [2, 9]","AUC(0-t) [2, 9]","Vd [2, 9]","clearance [2, 9]","half-life [2, 9]","Relative bioavailability (%) of DTX ([2]; relative to Free DTX, IV 5 mg/kg BW DTX, rats)","AUC(0-inf) [2, 10]","AUC(0-t) [2, 10]","Vd [2, 10]","half-life [2, 10]","C0 (μg/mL) of PIC ([2]; pictilisib in plasma, IV 2.5 mg/kg BW PIC, rats, n=3, listed as Free PIC, 2.5 mg/kg)",Structure (SMILES),"liver, H&E staining (inflammatory cell infiltration) [1]",accumulation of DTX in major organs [3],IC50 [4],tumor weights / tumor inhibition [5],pKa [6],log P [7],precipitation in the dialysis bag [8]
524 ± 37 ng·h/mL,487 ± 37 ng·h/mL,73.4 ± 5.22 L/kg,160 mL/min/kg,5.32 ± 0.24 h,100%,–,–,–,–,–,"CC(=O)O[C@@]12CO[C@@H]1C[C@H](O)[C@@]1(C)C(=O)[C@H](O)C3=C(C)[C@@H](OC(=O)[C@H](O)[C@@H](NC(=O)OC(C)(C)C)c4ccccc4)C[C@@](O)([C@@H](OC(=O)c4ccccc4)[C@H]21)C3(C)C [DTX, docetaxel]",slight liver damage,higher accumulation in the liver and kidneys,12.5 ± 2.69 ng/mL,–,–,–,–
–,–,–,–,–,–,536 ± 44 ng·h/mL,530 ± 46 ng·h/mL,19.7 ± 6.27 L/kg,2.92 ± 0.97 h,0.691 ± 0.115 µg/mL,"CS(=O)(=O)N1CCN(Cc2cc3nc(-c4cccc5[nH]ncc45)nc(N4CCOCC4)c3s2)CC1 [PIC, pictilisib]",–,–,86.8 ± 17.6 ng/mL,little antitumor efficacy,13.19,1.96,precipitation in the free PIC group was observed
